The values that follow come from ChEMBL document CHEMBL1126155, “Renin inhibitory pentols showing improved enteral bioavailability” (J Med Chem, 1992).

In assay [1] the target is T1, Renin (Homo sapiens, UniProt P00797).
T1 sequence (P00797 whole entry): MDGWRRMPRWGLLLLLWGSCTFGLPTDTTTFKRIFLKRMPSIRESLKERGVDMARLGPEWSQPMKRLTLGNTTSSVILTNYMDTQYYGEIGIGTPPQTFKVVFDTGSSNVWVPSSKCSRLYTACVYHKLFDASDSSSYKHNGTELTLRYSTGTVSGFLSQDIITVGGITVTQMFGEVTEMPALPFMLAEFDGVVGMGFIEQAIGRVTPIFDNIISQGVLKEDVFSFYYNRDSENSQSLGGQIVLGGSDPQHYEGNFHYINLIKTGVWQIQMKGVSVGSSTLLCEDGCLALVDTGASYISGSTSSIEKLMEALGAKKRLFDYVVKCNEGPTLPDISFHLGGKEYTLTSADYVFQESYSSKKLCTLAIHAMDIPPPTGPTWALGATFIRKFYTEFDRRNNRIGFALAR
Kind of assay: Concentration required for 50% inhibition of human kidney renin.

Assay [2] deals with T1, Renin. Put plainly: Concentration required for 50% inhibition of human plasma renin. Format: cell-free. In short, it runs like this: (§1)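 Plasma renin from dog, human, rat, rhesus monkey or sheep plasma; assayed by a previously described plasma method, modified to be buffered at pH 7.4; IC50 in M.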
A further assay concerns the target Cathepsin D (Homo sapiens, UniProt P07339). Put plainly: Concentration required for 50% inhibition of cathepsin D. The method in brief: (§2)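 Pepsin and cathepsin D inhibition measured by an earlier-described method; inhibitor tested at concentrations up to 10^-4 M.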
A further assay has as its target Pepsin A (Homo sapiens, UniProt P0DJD9). Kind of assay: Inhibition of pepsin. The method in brief: as §2
The target of assay [3] is T2, Renin (Rattus norvegicus, UniProt P08424).
T2 sequence (P08424 whole entry): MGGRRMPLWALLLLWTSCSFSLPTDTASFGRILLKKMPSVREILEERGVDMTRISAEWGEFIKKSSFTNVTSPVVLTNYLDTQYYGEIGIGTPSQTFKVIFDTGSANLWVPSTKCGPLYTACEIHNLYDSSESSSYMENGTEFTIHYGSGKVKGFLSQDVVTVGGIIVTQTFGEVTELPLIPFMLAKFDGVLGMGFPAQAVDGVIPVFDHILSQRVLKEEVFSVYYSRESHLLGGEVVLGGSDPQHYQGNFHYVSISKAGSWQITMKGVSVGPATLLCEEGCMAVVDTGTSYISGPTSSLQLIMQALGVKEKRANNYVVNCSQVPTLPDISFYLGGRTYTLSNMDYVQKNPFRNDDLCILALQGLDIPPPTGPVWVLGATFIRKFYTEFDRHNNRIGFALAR
Put plainly: Concentration required for 50% inhibition of rat plasma renin. Format: cell-free. In short, it runs like this:
as §1

The target in the next assay is Renin (Canis familiaris). Kind of assay: Concentration required for 50% inhibition of dog plasma renin.
In the next assay the target is Renin (Ovis aries). Kind of assay: Concentration required for 50% inhibition of sheep plasma renin.
The next assay concerns the target Renin (Macaca mulatta). Put plainly: Concentration required for 50% inhibition of rhesus monkey plasma renin.

Pepsin A, sequence (P0DJD9 whole entry): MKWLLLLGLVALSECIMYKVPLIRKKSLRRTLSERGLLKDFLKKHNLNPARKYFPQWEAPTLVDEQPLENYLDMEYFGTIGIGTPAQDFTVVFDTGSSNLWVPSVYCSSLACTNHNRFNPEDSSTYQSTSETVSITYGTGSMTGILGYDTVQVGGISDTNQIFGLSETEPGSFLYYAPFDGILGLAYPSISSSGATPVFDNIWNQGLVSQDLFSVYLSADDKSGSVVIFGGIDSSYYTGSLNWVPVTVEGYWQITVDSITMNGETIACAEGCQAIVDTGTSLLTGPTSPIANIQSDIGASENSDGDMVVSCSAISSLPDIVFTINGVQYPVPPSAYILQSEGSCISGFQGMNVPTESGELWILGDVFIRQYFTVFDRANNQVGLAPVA
Cathepsin D, sequence (P07339 65-162 limits assumed): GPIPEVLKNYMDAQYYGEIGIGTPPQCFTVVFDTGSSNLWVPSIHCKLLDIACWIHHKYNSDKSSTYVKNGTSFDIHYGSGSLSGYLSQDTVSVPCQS
Cathepsin D, sequence (P07339 169-412 limits assumed): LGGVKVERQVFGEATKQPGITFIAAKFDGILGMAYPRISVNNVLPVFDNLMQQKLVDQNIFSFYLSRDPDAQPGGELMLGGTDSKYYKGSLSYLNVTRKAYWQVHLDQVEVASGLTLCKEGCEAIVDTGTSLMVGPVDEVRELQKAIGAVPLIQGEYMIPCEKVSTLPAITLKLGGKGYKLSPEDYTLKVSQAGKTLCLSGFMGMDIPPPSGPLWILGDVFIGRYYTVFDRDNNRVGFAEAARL

One may read the IC50 as the point on the concentration scale where inhibition reaches its midpoint. Regarding `CN(CCN(C)C(=O)N1CCOCC1)C(=O)O[C@@H](Cc1ccccc1)C(=O)NC(Cc1cnc[nH]1)C(=O)N[C@@H](CC1CCCCC1)[C@@H](O)[C@@H](O)[C@H](O)[C@H](O)CO` (stereo partly specified), the results for the IC50 against Renin [1] and against Renin [2] were 2.4 nM and 1.5 nM, respectively.

Turning to `CCC[C@H](NC(=O)[C@H](Cc1ccccc1)NC(=O)[C@@H](N)[C@@H](C)CC)C(=O)N[C@@H](CC1CCCCC1)[C@@H](O)[C@@H](O)[C@H](O)[C@H](O)CO`, the IC50 against Renin [1] stood at 50 nM; against Renin [2], 110 nM.

For `CCC[C@H](NC(=O)[C@H](Cc1ccccc1)NC(=O)[C@@H](N)[C@@H](C)CC)C(=O)N[C@@H](CC1CCCCC1)[C@@H](O)[C@@H](O)[C@H](O)[C@@H](O)CO`, the IC50 against Renin [1] was 120 nM; against Renin [2], 420 nM.

`CC(C)(C)S(=O)(=O)CC(Cc1ccccc1)C(=O)NC(Cc1c[nH]cn1)C(=O)N[C@@H](CC1CCCCC1)[C@@H](O)[C@@H](O)[C@H](O)[C@H](O)CO` (stereo partly specified): the IC50 is above 100000 nM against Cathepsin D; above 100000 nM against Pepsin A; 4.4 nM against Renin [1]; 4.5 nM against Renin [2]; 8000 nM at Renin [3]; 110 nM against Renin (Canis familiaris). For the same compound, the IC50 against Renin (Ovis aries) was determined as 100 nM; on Renin (Macaca mulatta) it was 11 nM.

In the case of `N[C@H]1CC[C@@H](C(=O)N[C@@H](Cc2ccccc2)C(=O)NC(Cc2c[nH]cn2)C(=O)N[C@@H](CC2CCCCC2)[C@@H](O)[C@@H](O)[C@H](O)[C@H](O)CO)CC1` (stereo partly specified), the IC50 on Renin [1] came to 12 nM; against Renin [2] it was 22 nM.
